PostGolgi ctrl = growth of the yeast control strain, post-Golgi counter-screen | efflux-deficient yeast background strain, growth absorbance A615, 16 h | inhibition, % at 10 µM | 5% of 98,000 active
Cav3 T inh = blocks human Cav3.2 T-type calcium channel | B-score at 10 µM | AID 449739 | Cav3.2-expressing cells, Fluo-4 calcium fluorescence FDSS; stronger effect = lower value | O95180 | 4% of 100,000 active;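 active = single-dose well whose peak fluorescence ratio is a statistical outlier from its plate by either plate-standardised score or position-corrected B-score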
PostGolgi yeast = growth inhibition of a yeast mutant, post-Golgi transport screen; inhibition, % at 10 µM; 0.9% of 98,000 active; post-Golgi transport phenotypic cell assay;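 also: yeast cells grown in 1536-well plates; yeast grown about 18 h at 30C before absorbance read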
Ecoli WT expand = E. coli BW25113 growth inhibition, expanded screen; OD600 absorbance; AID 710; 0.15% of 98,000 active; growth inhibition, % at 100 µM;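 active = growth inhibition above about 50% at one test dose, limit read from the data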;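 also: growth measured after 20 h incubation at 37 °C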
tolC growth inh = growth inhibitors of E. coli BW25113 tolC mutant; growth inhibition, % at 10 µM (by protocol); 2.2% of 65,000 active; OD615;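 active = growth inhibition at or above a cutoff equal to the mean over every tested compound plus 3 SD, cut at about 60% in these data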;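 also: growth measured after 20 h incubation at 37 °C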
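System: E. coli ΔtolC::kan strain BW25113; Buffer or medium: LB broth supplemented with 50 µg/mL kanamycin; Compound: 10 µM final, single dose; Incubation: bacterial growth with compound for 20 h at 37 °C; Signal: A615 absorbance measurement; Evaluation: growth inhibition in percent.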
PTK2B oligo ant = antagonists of human Pyk2 oligomerization; Q293 cells, Pyk2 FERM NanoBiT luminescence; stronger effect = lower value; z-score (the deposit names both 25 µM and 10 µM); 0.83% of 99,000 active; AID 1347419;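 active = Z-score of -3 or lower, scaled per plate to the spread of control and sample wells; inactive = z-score above -3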;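 also: negative z-score means lost luminescence so less FERM oligomerization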
Numbers without * were called inactive; nt = not tested or not shown. An excerpt weighted towards active compounds, which were near 8.7% of everything screened. Rule as the data show it, unless noted: active = inhibition above about 30%; inactive = the rest.

SMILES	PostGolgi ctrl	Cav3 T inh	PostGolgi yeast	Ecoli WT expand	tolC growth inh	PTK2B oligo ant
C#CCNC(=O)C1=C[C@H](c2ccccc2)[C@@H](CCCO)[C@H](OCC)O1	nt	1.1	nt	nt	nt	nt
CCOC(=O)c1nnc(-c2ccccc2)nc1NCc1ccccc1	35*	-1.2	15	-5	nt	-2
Cc1cccc2cc(CN(C(=O)c3cnccn3)C3CCCCC3)c(Cl)nc12	33*	-2.5	-4	-6	nt	-2.4
O=C(Nc1ccc(OCC(F)(F)C(F)F)c(C(F)(F)F)c1)c1ccccc1O	85*	-0.014	25	-2	nt	-2.5
O=C(c1ccc(F)cc1)N1CCCCC(Sc2nnc3ccccn23)C1=O (stereo not drawn)	2	1.9	3	-5	-5	1.4
O=C(CC12CC3CC(CC(C3)C1)C2)Nc1cccc2ncccc12	13	0.22	nt	5	nt	1
CC(C)(C)n1nnnc1C(c1cccc(C#N)c1)N1CCCc2ccccc21 (stereo not drawn)	28	-1.9	9	-14	11	-0.65
CCCC1=C(C(=O)OCC)C(c2ccccc2OC)NC(=O)N1 (stereo not drawn)	5	0.11	14	-4	11	-1.4
CCCN(CCC)c1nc2ccccc2nc1C(C#N)C(=O)OC(C)COC (stereo not drawn)	18	-7.7*	3	-16	-8	nt
CCCNC(=O)c1c(N)n(-c2cc(OC)cc(OC)c2)c2nc3ccccc3nc12	27	-6.5*	-7	-20	4	-0.93
Cc1c(Cl)cccc1NC(=O)c1ccc(-n2ccnc2)nc1	34*	1.8	2	-4	nt	0.59
CCN(Cc1ccccc1)C(=O)c1cc2c(=O)oc3ccc(C)cc3c2s1	47*	-0.54	5	-22	nt	nt
Cc1ccc(SCCNC(=O)c2ccccc2)cc1	-3	-0.45	7	-8	nt	-0.26
O=C(O)c1ccc2c(c1)C(=O)N(c1ccc(Cl)cn1)C2=O	16	0.012	-4	-5	-15	nt
CCCOc1cc(C)c(S(=O)(=O)n2ccc(C)n2)cc1C	29	-3.8*	-20	-2	57	1.5
CCc1cccc(Nc2cc(C)nc3nc(C)nn23)c1	0	-0.52	0	-12	-2	nt
COc1ccc(C2C(C#N)=C3NC(=O)c4c(sc5c4CCCCC5)N3C3=C2C(=O)CC(C)(C)C3)cc1 (stereo not drawn)	36*	-2.2	7	-5	nt	-2.5
O=C(Nc1cccc(NC(=O)c2nccc3ccccc23)c1)c1ccco1	nt	nt	nt	nt	17	-0.33
Cc1nn(-c2ccccc2)c2[nH]c(=O)c(CNCc3ccc4c(c3)OCO4)cc12	-12	1.7	13	2	93*	-1.2
COc1ccc(N(CC(=O)Nc2ccc3c(c2)OCCO3)S(=O)(=O)c2c(C)noc2C)cc1	4	nt	1	-6	13	-1.9
Cc1ccc(/C(C#N)=C\c2cn(C)c3ccccc23)cc1	34*	-1.5	-4	-10	44	nt
Cc1cccc(-n2cnc(C(=O)N/N=C/c3ccccc3)c2)n1	6	1.2	-7	6	nt	0.15
Cc1cc(NC(=O)c2noc3c2CCCC3)nn1Cc1ccc(Cl)cc1	23	-4.8*	-11	6	81*	-1.8
O=C(NCc1cccnc1)/C(=C\c1ccc(-c2ccc(Cl)c(Cl)c2)o1)S(=O)(=O)c1ccccc1	nt	nt	nt	nt	nt	-2.1
O=C(c1ccc(C#CC2(O)CCCCC2)cc1)N1CCN(C(c2ccccc2)c2ccccc2)CC1	5	-5.1*	12	-14	nt	-1.4
SMILES	PostGolgi ctrl	Cav3 T inh	PostGolgi yeast	Ecoli WT expand	tolC growth inh	PTK2B oligo ant
COc1ccc2[nH]c(C)c(CCN3C(=O)C4C5C=CC(C5)C4C3=O)c2c1 (stereo not drawn)	13	nt	1	2	2	nt
Nc1c(C(=O)C2CC2)sc2nc(-c3ccccc3)cc(C(F)(F)F)c12	nt	-6.2*	nt	nt	nt	1.4
COC(=O)c1sc2ccccc2c1-n1cccc1C(=O)C(=O)Nc1ccccc1	12	-4	-12	-14	nt	-0.47
CNc1sc(C(=O)c2ccccc2F)c(N)c1-c1nc2ccccc2s1	21	-0.97	16	-20	nt	-0.08
COc1ccc(CCn2nnnc2C(C(C)C)N2CCN(c3ncccn3)CC2)cc1OC (stereo not drawn)	35*	nt	-1	1	-1	0.28
Cc1nc(SCc2cccc(Oc3ccccc3)c2)n[nH]1	36*	-2	0	9	nt	0.06
COc1cc(CNCCc2ccccc2)ccc1OCc1ccc(Cl)nc1	39*	nt	18	1	nt	0.45
Cc1nnc(SCC(=O)Nc2nccs2)[nH]c1=O	-2	1.3	1	0	-11	0.5
COc1cccc(C(C(=O)NCc2ccco2)N(C(=O)Cn2nnc3ccccc32)C2CC2)c1OC (stereo not drawn)	11	1.6	-3	-2	-2	1
COCCOC(=O)C(C#N)c1nc2ccccc2nc1N1CCCC1 (stereo not drawn)	11	0.6	-9	4	31	-1.2
O=C1c2ccccc2C(Nc2ccc(F)cc2F)N1CCN1CCOCC1 (stereo not drawn)	4	0.73	2	-4	-10	nt
CC1CCN(S(=O)(=O)c2cccc(C(=O)NCc3cccs3)c2)CC1	24	-7.3*	22	-7	62*	1.4
CC(C)C(OC(=O)c1cc2occc2n1C)C(=O)NCc1ccc2c(c1)OCO2 (stereo not drawn)	48*	-2.4	1	-13	1	-0.43
CN=c1scc(C)n1/N=C/c1ccc2c(c1)OCO2	-5	-4*	-7	5	5	0.64
CCOC(=O)N1CCC(n2c(SCC(=O)NCc3ccccc3)nc3ccccc3c2=O)CC1	30	-1.1	5	-1	14	-0.32
CCCC(=O)Nc1c2c(nn1-c1ccc(C)cc1C)CSC2	-6	0.92	7	7	-23	2
Cc1cccc(NC(=O)CN2C(=O)NC(Cc3ccccc3)C2=O)c1 (stereo not drawn)	-3	-1.7	-1	12	nt	0.2
Clc1ccc(CSc2nnc(-c3sccc3-n3cccc3)o2)cc1	18	-1	-8	-25	nt	-3.2*
COCCCNC(=O)C(C#N)c1nc2ccccc2nc1N1CCCC1 (stereo not drawn)	2	-5.6*	2	3	8	-0.06
CC1CCCCN1C(=O)c1cc2nc(-c3ccccc3)cc(-c3ccccc3)n2n1 (stereo not drawn)	nt	-1.9	nt	nt	nt	-2.4
Oc1ccc(-c2[nH]ncc2-c2cccc3cccnc23)c(O)c1	10	-1.3	16	13	-4	-0.66
CN1C(=O)C2(Oc3ccccc3C3CC(c4ccccc4)=NN32)c2ccccc21 (stereo not drawn)	51*	-0.11	-6	-11	nt	-0.91
N#C/C(=C/c1ccc(N2CCCCCC2)o1)c1ccc(Cl)cc1	8	-5.7*	0	-14	nt	-0.27
O=C1CC(O)(c2ccccc2)C(c2ccccc2)=C1c1ccccc1 (stereo not drawn)	nt	-5*	nt	nt	nt	-1.2
O=c1[nH]cnc2c1C1(CCCC1)Cc1ccccc1-2	19	-2.9	-7	0	20	1.1

Compound activity from PubChem BioAssay.
